Screening data from PubChem BioAssay.
The list is not random: actives were taken first. Their share in the collection is about 2%.
Runt-SMMHC FRET – inhibitors of human RUNX1 Runt domain binding to CBFb-SMMHC; Q01196+Q13951; Cerulean-Runt/Venus-CBFb-SMMHC FRET ratio 530/480, 1 h; inhibition, % at 20 µM; 220,000 tested, 0.74% active; AID 1434;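 active means mean inhibition across duplicate retests at 20 µM reaching about 50%, limit read from the data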;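 further: 0% = DMSO wells and 100% = wells with excess untagged CBFb-SMMHC; inhibitors lower the FRET ratio by blocking Runt binding to CBFb-SMMHC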
Runt-CBFb FRET – Runt domain-CBFb interaction inhibition | 220,000 tested, 0.46% active | AID 1496 | Cerulean-Runt/Venus-CBFb FRET ratio 530/480, 1 h | inhibition, % at 20 µM;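 active means inhibition over about 50% at 20 µM in the single-dose screen, limit read from the data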;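 further: 0% = DMSO wells and 100% = excess unlabeled CBFb competitor control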
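System: Cerulean-labeled Runt domain protein | Quantity: 100 nM of each labeled protein | Schedule: 1 h compound exposure, room temperature | Detection: Fluorescence energy transfer, 422 nm excitation, 530/480 nm emission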
RanGTP-Imp inh – inhibitors of RanGTP-importin-beta interaction, primary screen, biochemical, FRET, CFP-Ran, YFP-importin-beta, homogeneous; cell-free CFP-Ran/YFP-importin-beta FRET ratio; inhibition, % (concentration not given with the values); 300,000 tested, 1.1% active; AID 2216;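 active means more than half of the replicate wells show a fall in the fluorescence ratio signal beyond about 16%, limit read from the data, passing the limit was not always enough; inconclusive means exactly half of the replicate wells pass the set limit; inactive means fewer than half of replicates pass the limit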;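 further: 0% = DMSO wells and 100% = Ran loaded with GDP instead of GTP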
EBV gp42 block – EBV gp42 inhibition | 220,000 tested, 0.42% active | AID 1085 | Fluorescence polarization binding assay, mP read-out | Q1HVG2 | inhibition, % (tested at 21.74 µM)
PKD1 kinase inh – blocks activity of human protein kinase D1. 200,000 tested, 0.056% active. AID 797. inhibition, % (no concentration beside the values). PKD1 kinase fluorescence polarization assay. Q15139
Target sequence (Q15139 whole entry, looked up): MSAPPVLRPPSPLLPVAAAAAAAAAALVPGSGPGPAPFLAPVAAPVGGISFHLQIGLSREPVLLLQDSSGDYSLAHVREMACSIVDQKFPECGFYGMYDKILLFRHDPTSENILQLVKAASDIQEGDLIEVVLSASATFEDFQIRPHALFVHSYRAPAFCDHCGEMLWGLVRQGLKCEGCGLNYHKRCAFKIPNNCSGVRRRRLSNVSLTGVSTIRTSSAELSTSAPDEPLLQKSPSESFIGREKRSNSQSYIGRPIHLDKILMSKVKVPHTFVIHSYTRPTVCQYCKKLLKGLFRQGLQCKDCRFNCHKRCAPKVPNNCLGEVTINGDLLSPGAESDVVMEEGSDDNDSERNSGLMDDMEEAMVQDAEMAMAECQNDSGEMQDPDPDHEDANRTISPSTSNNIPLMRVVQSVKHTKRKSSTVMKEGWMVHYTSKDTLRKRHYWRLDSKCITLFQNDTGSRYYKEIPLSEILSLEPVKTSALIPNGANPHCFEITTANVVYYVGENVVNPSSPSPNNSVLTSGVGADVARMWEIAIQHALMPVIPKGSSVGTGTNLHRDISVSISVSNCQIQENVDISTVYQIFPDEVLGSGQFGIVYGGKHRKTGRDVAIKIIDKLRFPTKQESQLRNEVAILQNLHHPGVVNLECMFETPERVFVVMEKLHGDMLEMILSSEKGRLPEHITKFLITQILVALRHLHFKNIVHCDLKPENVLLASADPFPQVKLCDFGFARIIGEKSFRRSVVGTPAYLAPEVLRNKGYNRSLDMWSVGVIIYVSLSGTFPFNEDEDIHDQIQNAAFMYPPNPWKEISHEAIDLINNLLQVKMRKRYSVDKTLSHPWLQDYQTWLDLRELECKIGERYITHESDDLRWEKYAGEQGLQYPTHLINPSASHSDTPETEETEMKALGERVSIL
MEX-5 binding – C. elegans MEX-5 TCR-2 RNA binding activity; MEX-5/FITC-TCR2 RNA binding, fluorescence polarization; stronger effect = lower value; activity score (negative = inhibition of binding), % at 10 µM; 300,000 tested, 0.38% active; AID 1832;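 active means inhibition past about -25% in most replicates, and total fluorescence under double the plate's negative control median, limit read from the data; inconclusive means replicates evenly split on the limit, or fluorescence at least double controls; inactive means too little inhibition in most replicates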;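 further: 0% = DMSO and -100% = 5 µM competing unlabeled TCR2 RNA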
RUNX1 CBFb TR – disrupts human RUNX1 Runt domain binding to CBFb; shares compounds with Runt-CBFb FRET; TR-FRET RUNX1 Runt domain-CBFb binding; inhibition, % at 20 µM; 480 tested, 20% active; in the data active means inhibition above about 40%
* = called active by the depositor; i = inactive; ? = inconclusive; nt = no result given. Unless noted, no stated cut-off is given here; in the data, active means inhibition above about 50%; inactive means the rest.

SMILES | Runt-SMMHC FRET | Runt-CBFb FRET | RanGTP-Imp inh | EBV gp42 block | PKD1 kinase inh | MEX-5 binding | RUNX1 CBFb TR
CCSc1nnc(NC(=O)C2CCCN(S(=O)(=O)c3cnc[nH]3)C2)s1 (stereo not drawn) | 0.5 | 64.2* | -1.6 | -3.6 | 8.0 | 2.5 | -10.2
Cc1nc2cc(NC(=O)c3ccc(N4C(=O)CCC4=O)cc3)ccc2s1 | 2.0 | 0.3 | 1.4 | -8.5 | -2.0 | 0.2 | nt
CCOC(=O)Cc1cc(=O)n(-c2nc3ccccc3s2)[nH]1 | -6.5 | -0.2 | 0.4 | -14.6 | -14.7 | -0.6 | nt
CCC(C)(C)n1nnnc1C(c1ccc2ncccc2c1)N1CCN(c2ccc(O)cc2)CC1 (stereo not drawn) | -1.2 | 53.6* | -1.0 | -14.2 | nt | 0.9 | 29.4
CCN1CCN(C(=S)c2ccc(O)cc2)CC1 | 27.0 | 53.7* | 3.5 | -12.9 | -0.2 | -0.6 | -4.6
Cn1c(=O)nc2n(Cc3ccccc3)c3ccccc3cc-2c1=O | 82.3* | 89.9* | 121.4* | -76.7 | -2.4 | -2.3 | -52.6
CCN(CC(=O)Nc1ccccc1OC)C(=O)CSCC(=O)Nc1ccc(OC)cc1 | nt | nt | -1.6 | nt | nt | -0.2 | nt
Fc1cccc(NC(=S)NCc2cccnc2)c1 | -2.9 | 2.2 | 1.3 | -3.2 | -6.1 | 0.5 | nt
COC(=O)C1=C(C)NC2=C(C(=O)CC(C)(C)C2)C1c1ccsc1 (stereo not drawn) | 19.5 | 7.3 | 2.6 | -4.5 | -2.7 | 0.1 | nt
S=C1CSc2ccccc2N1 | 11.5 | 52.9* | 1.9 | -14.3 | -2.5 | 0.4 | 13.6
CC(=O)N1CC=C2C(C#N)=C(N)C(C#N)(C#N)C(CCc3ccccc3)C2C1 (stereo not drawn) | 13.8 | 7.6 | 5.0 | 6.8 | 0.3 | -4.1 | nt
S=c1nccc(-c2cccs2)[nH]1 | 49.7 | 65.1* | 3.2 | -7.1 | -6.1 | 1.1 | 6.2
Oc1ccc(C(=S)N2CCN(Cc3ccccc3)CC2)cc1 | 19.9 | 52.9* | 3.0 | -10.2 | nt | 0.1 | -6.1
CSc1ccc(/C=C(/NC(=O)c2ccco2)C(=O)N2CCOCC2)cc1 | nt | nt | 2.3 | nt | nt | 1.6 | nt
C=CCN1C(=O)/C(=C/c2ccc(OCC(=O)O)cc2)S/C1=N/c1nccs1 | -14.7 | -12.0 | 2.5 | -0.9 | 3.2 | -1.5 | nt
COc1ccccc1N=Nc1c(O)[nH]c2ccc(Br)cc12 | nt | nt | -8.2 | nt | nt | -6.1 | nt
Cc1c(NC(=O)CN2c3ccccc3CC2C)c(=O)n(-c2ccccc2)n1C (stereo not drawn) | -0.1 | 0.2 | -3.9 | 1.3 | -2.5 | nt | nt
O=c1oc2ccccc2c2oc3cc(O)c(O)cc3c12 | -67.4 | -4.5 | 1.8 | 12.3 | nt | -0.1 | nt
Cc1ccc2c(cnn2C(=O)CCCC(=O)NC(C)c2ccccc2)c1 (stereo not drawn) | nt | nt | 4.0 | nt | nt | -0.9 | nt
CC1CN(c2cc(=O)n(-c3ccc(Cl)cc3)c(=O)[nH]2)CC(C)O1 (stereo not drawn) | -3.1 | 0.0 | nt | -13.1 | 4.8 | nt | nt
Cc1ccc(Cn2c(SCCN3CCCCC3)nc3c2c(=O)[nH]c(=O)n3C)cc1 | 38.0 | 50.1* | 0.0 | 2.3 | 0.2 | 1.3 | 24.8
COc1cc2c(cc1OC)C(c1ccccc1C(F)(F)F)CC(=O)N2 (stereo not drawn) | nt | nt | -0.8 | nt | nt | -0.1 | nt
COC(=O)c1ccc(C(=O)OC)c(NC(=S)N2CCCCC2C)c1 (stereo not drawn) | 86.7* | 72.4* | ? | -10.8 | -11.7 | -2.3 | 67.2*
Cc1ncoc1C(=O)Nc1ncc([N+](=O)[O-])s1 | 26.6 | 63.9* | 0.7 | -10.5 | 10.2 | -0.5 | 20.0
CCN1CCc2nc(NC(=O)C(c3ccccc3)c3ccccc3)sc2C1 | 106.0* | 51.3* | ? | -9.1 | -1.6 | 0.8 | -7.7
SMILES | Runt-SMMHC FRET | Runt-CBFb FRET | RanGTP-Imp inh | EBV gp42 block | PKD1 kinase inh | MEX-5 binding | RUNX1 CBFb TR
O=[N+]([O-])c1ccc(C2CC(c3ccccc3)=Nc3ccccc3S2)cc1 (stereo not drawn) | -3.4 | 56.2* | -1.5 | -3.2 | nt | 1.2 | 19.9
COCCN(C(=S)Nc1c(C)cc(C)cc1C)C(C)c1cccnc1 (stereo not drawn) | 41.7 | 51.3* | ? | -22.1 | -2.6 | 0.2 | -11.9
CCC(CC)=N/N=C/c1c(O)n(CC)c2cc(C3=NNC(=O)CC3)ccc12 | -14.7 | 0.0 | 1.3 | -22.1 | 8.5 | 35.9 | nt
COc1ccccc1CCn1c(N)c(C#N)c2nc3ccccc3nc21 | 140.0* | 80.3* | 56.4* | -1.1 | -0.9 | -5.1 | 36.7
Cc1cc(C)nc(Sc2ncnc(N)c2[N+](=O)[O-])n1 | 14.3 | 58.5* | -0.8 | -19.1 | -3.5 | 0.7 | 23.0
Cc1cc(C)c(S(=O)(=O)Cc2ccccc2)c(=O)[nH]1 | -7.2 | 0.6 | -0.7 | -7.9 | 1.4 | 1.9 | nt
Cc1ccc(CNC(=O)CCCNS(=O)(=O)c2cccc3nonc23)cc1 | 1.1 | 0.1 | -2.8 | -13.5 | 0.6 | 0.6 | nt
CC1(C)CC(=O)c2c(oc3cc(O)c(O)cc23)C1 | 44.0 | 52.1* | -0.1 | -17.6 | -3.3 | -4.9 | 24.9
CNC(=O)/C(C#N)=C/c1c(N2CC(C)OC(C)C2)nc2ccccn2c1=O (stereo not drawn) | 120.7* | 94.2* | ? | -10.7 | -4.0 | 0.3 | 10.7
O=C(C#Cc1cccc([N+](=O)[O-])c1)c1ccccc1 | 30.3 | 51.1* | -0.2 | -11.8 | 0.5 | 1.0 | 27.9
O=C(NCc1ccc(F)cc1)c1noc2c1CCCC2 | -1.0 | 54.5* | -2.7 | -6.5 | 8.9 | 0.0 | 3.6
O=c1c2ccccc2nc(-c2ccccc2)n1CCCN1CCOCC1 | -4.0 | 1.5 | 1.8 | -6.5 | -7.0 | 0.4 | nt
COc1ccc(N(CC(=O)N/N=C/c2ccccc2F)S(=O)(=O)c2ccccc2)cc1 | nt | nt | -4.6 | nt | nt | -2.2 | nt
Fc1ccc(C2CC(c3ccco3)=Nc3ccccc3S2)cc1 (stereo not drawn) | 34.5 | 50.8* | 3.0 | 10.3 | 10.4 | -2.4 | -5.1
S=C(c1ccc(Br)cc1)N1CCN(Cc2ccccc2)CC1 | 49.7 | 54.3* | -0.9 | -20.9 | 5.1 | 0.1 | 19.1
COc1ccc(CCC(=O)NC(C)C2CCCO2)cc1 (stereo not drawn) | nt | nt | 3.1 | nt | nt | 0.0 | nt
CC(=O)Oc1ccc2ccc(=O)oc2c1 | 85.2* | 51.2* | 12.9 | -13.7 | 15.6 | 0.2 | 38.9
O=C(NC1CC1)c1ccc(Cl)c(S(=O)(=O)N2CCOCC2)c1 | nt | nt | 5.7 | nt | nt | -2.0 | nt
CCN1CCc2nc(NC(=O)c3ccc4c(c3)OCCO4)sc2C1 | 111.6* | 50.9* | 80.4* | -24.2 | -4.2 | -3.5 | -13.4
CC(=O)N1CCc2cc(N=NC3=C(O)CC(C)(C)CC3=O)ccc21 | -43.3 | -21.4 | -9.4 | -78.3 | -0.8 | -0.6 | nt
CC(NC(=O)OC(C)(C)C)C(=O)Oc1ccc2ccc(=O)oc2c1 (stereo not drawn) | 112.6* | 68.2* | nt | -12.5 | -11.7 | nt | 36.4
Cn1c(=O)[nH]c(=O)c2c1nc(SCCN1CCCCC1)n2CCCc1ccccc1 | 47.4 | 51.8* | nt | -10.2 | -5.3 | nt | i
